In experiment [1] the test system is Staphylococcus aureus. Put plainly: Binding affinity to methicillin-resistant Staphylococcus aureus MRSA1 assessed per 10^8 cells/ml at 50 uM after overnight incubation by fluorescence analysis. In kind it is functional, organism-based. The essentials:
(§1)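 Incubated with compound, then pelleted, dissolved in 2% SDS, held at 4 °C overnight and sonicated 30 min. Fluorescence intensity compared with that of free compound (50 µM, or 5 µM for the more fluorescent analogue); expressed per 10⁸ cells/mL.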

For experiment [2], the system named is Klebsiella pneumoniae. Put plainly: Antibacterial activity against Klebsiella pneumoniae ATCC 700603 after 24 hrs. It counts as functional. As to conditions: ATCC 700603, 24 h. The method in brief: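 Broth microdilution in Mueller-Hinton medium. A single LB-plate colony was grown in Mueller-Hinton broth at 35 °C for 2–6 h to 10⁸ CFU/mL by turbidimetry. Compounds were dissolved in ddH₂O and serially diluted in Mueller-Hinton medium from 256 downward. About 10⁶ CFU/mL bacteria were added, and plates were incubated at 37 °C for 24 h.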

Experiment [3] concerns Staphylococcus aureus. Put plainly: Antibacterial activity against methicillin-resistant Staphylococcus aureus MRSA2 after 24 hrs. As to conditions: MRSA2, 24 h. In kind it is functional. The method in brief:
(§2)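 Broth microdilution in Mueller–Hinton medium. Inocula grown from single colonies at 35 °C to 10⁸ CFU/mL by turbidimetry, then added at ~10⁶ CFU/mL to serial dilutions of compound starting at 256 µg/mL (stocks in ddH2O). Incubated 37 °C for 24 h.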

Experiment [4] deals with metallo-beta-lactamase L1 (Stenotrophomonas maltophilia). Put plainly: Activity at Stenotrophomonas maltophilia metallo-beta-lactamase L1 expressed in Escherichia coli BL21 (DE3) by Michaelis-Menten equation analysis.
The test system of experiment [5] is Staphylococcus aureus ATCC 25923. Put plainly: Binding affinity to Staphylococcus aureus ATCC 25923 assessed per 10^8 cells/ml at 50 uM after overnight incubation by fluorescence analysis.
Experiment [6] has as its system Staphylococcus aureus. Put plainly: Antibacterial activity against methicillin-resistant Staphylococcus aureus MRSA1 after 24 hrs. It counts as functional. As to conditions: MRSA1, 24 h. The method in brief:
as §2

Experiment [7] has as its system metallo-beta-lactamase CcrA (Bacteroides fragilis). Put plainly: Activity at Bacteroides fragilis metallo-beta-lactamase CcrA expressed in Escherichia coli BL21 (DE3) by Michaelis-Menten equation analysis.
Experiment [8] concerns Klebsiella pneumoniae. Put plainly: Photodynamic inactivation of Klebsiella pneumoniae ATCC 700603 assessed as lethality at 6 uM after overnight incubation by traditional surface plating method in presence of 126 J/cm 2 white light irradiation. It counts as functional. The essentials:
(§3)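 Mixed 1:1 with compound and kept in the dark at 37 °C for 30 min with shaking, then exposed to filtered xenon white light (400–800 nm, 350 mW/cm²). Cells diluted in PBS, ~10⁴ CFU/mL plated on LB agar and grown overnight at 37 °C. Treated-and-irradiated CFU divided by untreated, unirradiated CFU; triplicate. Dark controls had no irradiation.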

In experiment [9] the test system is Staphylococcus aureus. Put plainly: Binding affinity to methicillin-resistant Staphylococcus aureus MRSA2 assessed per 10^8 cells/ml at 50 uM after overnight incubation by fluorescence analysis. It counts as functional, organism-based. The method in brief: as §1
In experiment [10] the test system is Staphylococcus aureus. Put plainly: Binding affinity to methicillin-resistant Staphylococcus aureus MRSA1 at 50 uM after overnight incubation by confocal image analysis. In kind it is functional, organism-based. The method in brief: (§4)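 Incubated with 50 µM compound in the dark with shaking, washed twice in PBS and imaged by confocal fluorescence and differential interference contrast microscopy.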

The subject of experiment [11] is Staphylococcus aureus. Put plainly: Binding affinity to methicillin-resistant Staphylococcus aureus MRSA2 at 50 uM after overnight incubation by confocal image analysis. It counts as functional, organism-based. The method in brief: as §4
Experiment [12] concerns Klebsiella pneumoniae. Put plainly: Photodynamic inactivation of Klebsiella pneumoniae ATCC 700603 assessed as lethality at 10 uM after overnight incubation by traditional surface plating method in presence of 350 mW/cm2 white light irradiation. It counts as functional. The essentials: as §3
The test system of experiment [13] is Klebsiella pneumoniae. Put plainly: Antibacterial activity against Klebsiella pneumoniae ATCC 700603 assessed as lethality at 10 uM after overnight incubation by traditional surface plating method. It counts as functional. The essentials:
as §3

The test system of experiment [14] is Klebsiella pneumoniae. Put plainly: Photodynamic inactivation of Klebsiella pneumoniae ATCC 700603 assessed as lethality at 6 uM after overnight incubation by traditional surface plating method in presence of 189 J/cm 2 white light irradiation. It counts as functional. The essentials: as §3
A short description of experiment [15]: Binding affinity to Klebsiella pneumoniae ATCC 700603 at 50 uM after overnight incubation by confocal image analysis.
Experiment [16] deals with Staphylococcus aureus ATCC 25923. Put plainly: Binding affinity to Staphylococcus aureus ATCC 25923 assessed per 10^8 cells/ml at 5 uM after overnight incubation by fluorescence analysis.
The test system of experiment [17] is Staphylococcus aureus. Put plainly: Binding affinity to methicillin-resistant Staphylococcus aureus MRSA2 assessed per 10^8 cells/ml at 5 uM after overnight incubation by fluorescence analysis. It counts as functional, organism-based. The essentials: as §1
The subject of experiment [18] is Staphylococcus aureus. Put plainly: Binding affinity to methicillin-resistant Staphylococcus aureus MRSA1 assessed per 10^8 cells/ml at 5 uM after overnight incubation by fluorescence analysis. In kind it is functional, organism-based. The essentials: as §1

The source made the active and inactive calls. No cut-off for these calls is given here.

From ChEMBL document CHEMBL2311278, “Novel fluorescent cephalosporins: synthesis, antimicrobial activity and photodynamic inactivation of antibiotic resistant bacteria” (2013) come the findings set out here.

By MIC is commonly meant the least concentration at which growth counts as inhibited. A word on the Km: it is the concentration of substrate that gives half-maximal velocity. The term Vmax denotes the rate approached at saturating substrate. The term kcat denotes the maximal rate divided by the concentration of active sites. In the case of `O=C(Cc1cccs1)N[C@@H]1C(=O)N2C(C(=O)O)=C(CSc3ccc(NC(=O)c4cc5c(ccc6ccccc65)oc4=O)cc3)CS[C@H]12`, the Activity in the experiment with Staphylococcus aureus [1] was 3.14 µM; in experiment [5] it was 6.59 µM; in the experiment on Staphylococcus aureus [9], 2.95 µM. Also, the minimum inhibitory concentration (MIC) with Klebsiella pneumoniae [2], against Staphylococcus aureus [3] and against Staphylococcus aureus [6] was over 128 µg/mL each time. Moreover, the Michaelis constant (Km) in experiment [4] stood at 20.2 µM; in [7], 24.4 µM. The results for the Vmax in [4] and in experiment [7] were 0.59 µM/s and 0.604 µM/s, respectively. Also, the values for the catalytic constant (kcat) in experiment [4] and in experiment [7] were 29.5 s⁻¹ and 121 s⁻¹, respectively. Moreover, the outcome in the experiment on Klebsiella pneumoniae [8] was inactive.
Turning to `O=C(Cc1cccs1)N[C@@H]1C(=O)N2C(C(=O)O)=C(CSc3ccc(NC(=O)c4cc5ccccc5oc4=O)cc3)CS[C@H]12`, the Activity was 2.15 µM with Staphylococcus aureus [1]; over 65% in the experiment on Klebsiella pneumoniae [12]; under 5% in the experiment on Klebsiella pneumoniae [13]; 2.13 µM in experiment [5]; 84% in the experiment on Klebsiella pneumoniae [8]; over 95% in the experiment on Klebsiella pneumoniae [14]. Moreover, the Activity in the experiment with Staphylococcus aureus [9] was found to be 1.82 µM. Moreover, the outcome (in the experiment on Staphylococcus aureus [10]; in the experiment with Staphylococcus aureus [11]; in experiment [15]) was Active. The MIC against Klebsiella pneumoniae [2], with Staphylococcus aureus [3] and in the experiment on Staphylococcus aureus [6] was over 128 µg/mL each time. For the same compound, the Km stood at 6.02 µM in experiment [4] and 38.3 µM in [7]. In addition, the maximum rate (Vmax) was found to be 0.471 µM/s in [4] and 1.05 µM/s in [7]. The kcat in experiment [4] is 23.5 s⁻¹; in experiment [7] it was 209 s⁻¹.
For `O=C(O)c1cc2c(ccc3ccccc32)oc1=O`, the Activity in experiment [16] was 0.044 µM; in the experiment on Staphylococcus aureus [17], 0.033 µM; in the experiment on Staphylococcus aureus [18] it was 0.03 µM. In addition, the result in the experiment on Klebsiella pneumoniae [8] was inactive.
Regarding `O=C(O)c1cc2ccccc2oc1=O`, the Activity with Staphylococcus aureus [1] came to 0.71 µM; in experiment [5] it was 0.68 µM; in the experiment on Staphylococcus aureus [9], 0.81 µM.
